High-throughput results (PubChem BioAssay)
eIF4E 4G PPI: blocks eIF4E binding to eIF4G; P63073+Q04637; TR-FRET eIF4E-eIF4GI(517-606) binding, 2 h; inhibition, % at 21.7 µM; actives 0.37% (n = 220,000); AID 782;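 active = inhibition above about 30%, limit read from the data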
core dimer inh: HCV core protein dimerization inhibition; TR-FRET GST/Flag-core106 dimerization, 1536-well; inhibition, % at 5 µM; actives 0.33% (n = 300,000); AID 1899;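 active = inhibition above the mean of all tested compounds plus 3 SD, set per screening campaign, cut at about 45% in these data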
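System: GST-tagged and Flag-tagged HCV core protein residues 1-106 / Input: core106 proteins, GST 13.5 nM and Flag 17 nM / Buffer or medium: KF-containing HEPES buffer, pH 7.45, DTT, CHAPS, BSA / Probe or stimulus: Eu-anti-GST and XL665-anti-Flag labelled anti-tag antibodies / Schedule: 4 h, 22.5 °C incubation / Technique: TR-FRET 671 and 617 nm emission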
PABP1 MLLE inh: inhibitors of microRNA-mediated deadenylation, human PABP1 MLLE binding. inhibition, % at 20 µM. P11940. GST-MLLE / FITC-PAM2 fluorescence polarization. actives 0.36% (n = 360,000); in the data active = inhibition above about 35%, passing the limit was not always enough
SUMO HTRF inh: SUMOylation inhibition; inhibition, % at 35 µM; HTRF SUMOylation assay, SAE1/SAE2 + UBC9, in vitro; P63279; actives 0.36% (n = 290,000); in the data active = inhibition above about 50%, passing the limit was not always enough; inconclusive = no clear call, values can overlap the other calls
Target sequence (P63279 whole entry, looked up): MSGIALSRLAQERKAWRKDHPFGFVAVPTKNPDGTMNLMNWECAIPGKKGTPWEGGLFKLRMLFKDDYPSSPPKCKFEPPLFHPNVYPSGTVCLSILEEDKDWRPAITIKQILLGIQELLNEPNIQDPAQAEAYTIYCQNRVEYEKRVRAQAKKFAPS
PABP polyA inh: blocks human PABP binding to poly(A) RNA | P11940 | fluorescence polarization | calls only at 35 µM | actives 1% (n = 290,000);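 note: calls also rest on retests at 20 µM and on dose response follow-up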
eIF4H inh: inhibitors of RNA binding by human eIF4H. Q15056. eIF4H fluorescence polarization binding assay. inhibition, % at 35 µM. actives 0.94% (n = 290,000). AID 2012;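 note: calls also rest on retests at 20 µM and on dose response follow-up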
Hits are given with their value; 0 = inactive; ? = inconclusive; - = no result shown; + = active, no number; [ ] = remark or other dose. Sampled rows, rich in hits. Any-hit rate of the full collection: about 1.8%. Unless noted, the rule behind the calls is not given here.

SMILES	eIF4E 4G PPI	core dimer inh	PABP1 MLLE inh	SUMO HTRF inh	PABP polyA inh	eIF4H inh
COc1ccc(Nc2ccc(N3C(=O)CC(C)C3=O)cc2[N+](=O)[O-])cn1 (stereo not drawn)	0	0	40	0	+	0
COc1ccc(C(=O)NC2CCSc3ccccc32)cc1S(=O)(=O)N1CCOCC1 (stereo not drawn)	-	0	0	-	-	-
NC(=O)N(CCC(=O)O)c1ccccc1	0	0	0	0	+	63
O=C(CCNS(=O)(=O)c1cccs1)N1CCCCCC1	38	0	0	0	0	0
O=C(O)c1ccc(S(=O)(=O)N2CCSCC2)cc1	-	0	0	0	0	0
COc1ccc(-c2ccc(C#N)c(SCC(=O)Nc3sc4c(c3C#N)CCC4)n2)cc1OC	0	0	0	52	?	?
CCCOc1cccc(C(=O)NC(=S)Nc2ccccc2)c1	0	0	0	0	0	0
CCC(=O)c1ccc(OCC(=O)OCC(=O)N2c3ccccc3CC2C)cc1 (stereo not drawn)	-	0	0	-	-	-
Nc1ccc2ncccc2c1N	-	0	0	0	+	87
O=C(O)CCCCCN1C(=O)/C(=C\c2cn(-c3ccccc3)nc2-c2cccs2)SC1=S	45	0	0	0	0	0
N#C/C(=C/c1ccc(N2CCCCC2)o1)c1cccc(F)c1	0	0	0	0	+	87
COCC1CCN(Cc2c(C(=O)N3CCN(C4CCCCC4)CC3)nc3ccccn23)C1 (stereo not drawn)	-	0	0	0	0	0
C=C(C)C(=O)Nc1cccc(C2=NOC3(C2)C[C@H](C(N)=O)N(C(=O)c2ccccc2C(=O)c2ccccc2)C3)c1 (stereo partly drawn)	0	0	0	0	+	98
NC(=O)c1sc2nc3c(c(-c4ccco4)c2c1N)CCC3	0	0	0	0	+	97
CC(C)Oc1cccc(C(=O)C2CCCN(Cc3ccc(Oc4ncccn4)cc3)C2)c1 (stereo not drawn)	0	0	0	0	0	0
CCC(Oc1ccccc1)C(=O)O/N=C(\N)c1ccc(OC)c(OC)c1 (stereo not drawn)	0	0	0	0	+	+
COc1ccccc1NC(=O)COC(=O)c1cc2c(s1)CCC2	-	-	0	-	-	-
O=C(CNCc1ccc(F)cc1)Nc1cc(S(=O)(=O)N2CCOCC2)ccc1Cl	-	-	0	-	-	-
COc1ccc(OC)c(NC(=O)COC(=O)c2cc3c(s2)CCC3)c1	36.5	77.4	0	0	?	?
COc1cccc2cc(C(=O)NCCN3CCOCC3)c(=O)oc12	-	0	0	0	0	0
C#CCSc1nsc(SCC#C)c1C#N	0	63	0	0	0	0
O=C(O)CCCCCN1C(=O)/C(=C/c2cn(-c3ccccc3)nc2-c2cccs2)SC1=S	-	-	0	-	-	-
CCc1ccc(/C=N/NC(=O)c2cc(-c3ccccc3OC)nc3ccccc23)s1	0	56	0	0	0	0
O=C(Nc1cccc2ccccc12)N1CC=CCC1	0	0	0	0	+	81
Cn1c(CNC(=O)c2ccc3c(c2)OCO3)nnc1SCC(=O)Nc1ccc(F)cc1	-	0	0	0	0	0
SMILES	eIF4E 4G PPI	core dimer inh	PABP1 MLLE inh	SUMO HTRF inh	PABP polyA inh	eIF4H inh
O=C(O)COn1c(-c2ccccc2)nc2ccc([N+](=O)[O-])cc21	0	0	0	0	+	0
CC(=O)Nc1ccc2ccccc2c1	0	0	0	0	0	0
O=C(Nc1nncs1)C1CC(=O)N(C2CCCC2)C1 (stereo not drawn)	-	0	0	0	0	0
COc1ccc(NS(=O)(=O)c2cccc(C(=O)NNC(=O)c3cccn3C)c2)cc1	-	71	0	0	0	74
Clc1ccc(CN2CCC(c3nc4ccc(Cl)cc4[nH]3)CC2)cc1	0	0	0	0	0	0
N/C(Cc1cccc2ccccc12)=N\OC(=O)c1cccs1	0	0	0	0	+	84
CCOC(=O)C(C)On1c(-c2ccccc2)nc2ccc([N+](=O)[O-])cc21 (stereo not drawn)	0	0	0	0	0	0
COC(=O)C1=C(C)NC(=O)/C1=C\c1cc(C)n(-c2ccccc2)c1C	0	0	0	0	0	0
CCCNC(=O)c1ccc2c(=O)c(O)c(-c3ccc(F)cc3)[nH]c2c1	97.8	0	0	0	0	0
CC(=O)Nc1ccc(S(=O)(=O)NCCSc2ccccn2)cc1	47[fluorescence artefact?]	0	0	0	+	60
CC(=O)c1cc(-c2ccccc2)[nH]c1N1CCOCC1	0	0	44	0	0	0
